Here are results for 10 compounds from ChEMBL document CHEMBL3108707, “Design, synthesis and structure-activity relationships of some novel, highly potent anti-invasive (E)- and (Z)-stilbenes” (2013).

Calls of active or inactive are those of the source. The calls are words filed in the database; no cut-off is given here.

Assay [1] is described as follows: Antiinvasive activity against human MCF7/6 cells assessed as minimum log concentration required to show activity after 8 days by hematoxylin and eosin staining-based chick heart invasion assay. Type of assay: functional. The arrangement: unit: log(µmol/L). A digest of the protocol:
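Confronting cultures were set up as chick heart fragments (9-day embryos) plus MCF-7/6 aggregates, 8 days at 37 °C. Compound was dosed in DMSO at 10, 1, 0.1 and 0.01 µmol/L, in duplicate, and grades were scored histologically. c_min is the lowest concentration where both repeats gave grade I or II; inconclusive cases were repeated. A single active repeat counted if all repeats at 10-fold higher were active. The value is reported as log c_min.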

The subject of assay [2] is MCF7/6. Put plainly: Antiinvasive activity against human MCF7/6 cells assessed as decrease in occupying outer fibroblast-like and myoblast cell layers at 0.01 umol/L after 8 days by hematoxylin and eosin staining assay. Format: functional, cell-based. Summed up:
(§1)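 Precultured heart fragments from 9-day-old chick embryos (0.4 mm diameter) were paired with MCF-7/6 aggregates (0.2 mm). Pairs sat overnight at 37 °C on semi-solid agar, then spun 8 days in suspension (37 °C, 120 rpm, 10% CO₂) with compound added in DMSO. Runs were usually in duplicate; 10 µmol/L often single. 7 µm sections were scored histologically for invasion grade 0–IV, with alternate sections stained with 5D10 antibody.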

Assay [3] has as its system MCF7/6. Put plainly: Antiinvasive activity against human MCF7/6 cells assessed as decrease in occupying outer fibroblast-like and myoblast cell layers at 0.1 umol/L after 8 days by hematoxylin and eosin staining assay. Type of assay: functional, cell-based. A digest of the protocol:
as §1

For assay [4], the system named is MCF7/6. Put plainly: Antiinvasive activity against human MCF7/6 cells assessed as decrease in occupying outer fibroblast-like and myoblast cell layers at 1 umol/L after 8 days by hematoxylin and eosin staining assay. Type of assay: functional, cell-based. A digest of the protocol: as §1
The test system of assay [5] is MCF7/6. The assay can be described thus: Antiinvasive activity against human MCF7/6 cells assessed as precultured chick heart tissue fragment attachment without occupying heart tissue and outermost fibroblastic cell layers at 1 umol/L after 8 days by hematoxylin and eosin staining assay. Format: functional, cell-based. A digest of the protocol:
as §1

The test system of assay [6] is MCF7/6. The assay can be described thus: Antiinvasive activity against human MCF7/6 cells assessed as decrease in occupying outer fibroblast-like and myoblast cell layers at 10 umol/L after 8 days by hematoxylin and eosin staining assay. Type of assay: functional, cell-based. A digest of the protocol:
as §1

In assay [7] the test system is MCF7/6. Put plainly: Antiinvasive activity against human MCF7/6 cells assessed as chick precultured heart tissue fragment attachment without occupying heart tissue and outermost fibroblastic cell layer at 0.1 umol/L after 8 days by hematoxylin and eosin staining assay. Type of assay: functional, cell-based. A digest of the protocol:
as §1

The subject of assay [8] is MCF7/6. Put plainly: Antiinvasive activity against human MCF7/6 cells assessed as occupying more than half of original amount of chick precultured heart tissue fragment at 10 umol/L after 8 days by hematoxylin and eosin staining assay. Type of assay: functional, cell-based. Summed up:
as §1

For assay [9], the system named is MCF7/6. The assay can be described thus: Antiinvasive activity against human MCF7/6 cells assessed as occupying less than half of original amount of heart tissue at 0.1 umol/L after 8 days by hematoxylin and eosin staining assay. Type of assay: functional, cell-based. Summed up:
as §1

In assay [10] the test system is MCF7/6. The assay can be described thus: Antiinvasive activity against human MCF7/6 cells assessed as occupying less than half of original amount of heart tissue at 1 umol/L after 8 days by hematoxylin and eosin staining assay. Type of assay: functional, cell-based. Summed up:
as §1

Assay [11] deals with MCF7/6. Put plainly: Antiinvasive activity against human MCF7/6 cells assessed as precultured chick heart tissue fragment attachment without occupying heart tissue and outermost fibroblastic cell layer at 10 umol/L after 8 days by hematoxylin and eosin staining assay. Format: functional, cell-based. A digest of the protocol:
as §1

The test system of assay [12] is MCF7/6. The assay can be described thus: Antiinvasive activity against human MCF7/6 cells assessed as occupying less than half of original amount of chick precultured heart tissue fragment at 10 umol/L after 8 days by hematoxylin and eosin staining assay. Format: functional, cell-based. Summed up:
as §1

As for `COc1cc(/C=C\c2ccccc2)cc(OC)c1OC`, in assay [1], the logMEC is -2. Besides, the result in the assay with MCF7/6 [2], with MCF7/6 [3], in the assay with MCF7/6 [4], with MCF7/6 [5] and in the assay with MCF7/6 [6] was Active.
For `COc1ccc(/C=C/c2ccccc2)cc1`, in [1], the logMEC is recorded as -1. The outcome in the assay with MCF7/6 [7] and with MCF7/6 [3] was Active. Moreover, the outcome with MCF7/6 [8] was inactive.
Consider `COc1ccc(/C=C/c2ccc(F)cc2)cc1`, for which the logMEC in assay [1] was -2. For the same compound, the result in the assay on MCF7/6 [2], in the assay with MCF7/6 [3] and in the assay with MCF7/6 [6] was Active.
For the compound `Fc1ccc(/C=C/c2ccc(F)cc2)cc1`, in assay [1], the logMEC is on record as -2. Also, the result with MCF7/6 [2], with MCF7/6 [3] and with MCF7/6 [6] was Active.
In the case of `Fc1ccc(/C=C\c2ccccc2)cc1`, in assay [1], the logMEC is recorded as -2. Moreover, in the assay on MCF7/6 [2], the result was Active.
Regarding `Fc1ccc(/C=C/c2ccccc2)cc1`, the result in the assay on MCF7/6 [9] was inactive. In the assay on MCF7/6 [4], the result was Active.
Consider `COc1cc(/C=C/c2ccc(F)cc2)cc(OC)c1OC`, for which, in assay [1], the logMEC came to 0. Besides, the outcome in the assay with MCF7/6 [9] was inactive. Further, the outcome in the assay on MCF7/6 [6] was Active.
Regarding `COc1cc(/C=C\c2ccc(F)cc2)cc(OC)c1OC`, in assay [1], the logMEC is given as 1. Besides, the result in the assay on MCF7/6 [9] and in the assay on MCF7/6 [10] was inactive. For the same compound, the outcome with MCF7/6 [11] was Active.
`C(=C\c1ccccc1)/c1ccccc1`: the logMEC in assay [1] is given as -1. The outcome in the assay with MCF7/6 [3], with MCF7/6 [4] and with MCF7/6 [5] was Active. For the same compound, the outcome with MCF7/6 [12] was inactive.
For `COc1cc(/C=C/c2ccccc2)cc(OC)c1OC`, the logMEC in assay [1] was -1. In addition, in the assay with MCF7/6 [6], the outcome was Active.
